Entries after “also recorded” stand apart in the source; their conditions may differ.
Experiments:
CD44 gene = assay: Relative gene expression in Notch1 silenced MDA-MB-231 by real-time PCR; type: cell-based, human; settings: MDA-MB-231, 72 h, RT-PCR; AB36_siRNA MR 50, metformin 200 μM; mean of n = 3
MDA-MB-231 cells [1] = assay: MTT cytotoxicity for IC50 and combination index; type: cell-based; settings: Homo sapiens, MDA-MB-231, 72 h
Procedure, shortened: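 MTT viability assay in MDA-MB-231 cells at 72 h. The IC50 of the test compound came from a dose range analysed in CompuSyn. For the combination, five test compound doses (200–450 μM) were paired with a fixed dose of lipopeptide–Notch1 siRNA complex. Combination index was derived by the Chou–Talalay method. Data are mean ± SEM, n = 3.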

MMP-2 gene = assay: Relative gene expression in Notch1 silenced MDA-MB-231 by real-time PCR; type: cell-based, human; settings: MDA-MB-231, 72 h, RT-PCR; AB36_siRNA MR 50, metformin 200 μM; mean of n = 3
CD24 gene = assay: as above; type: cell-based, human; settings: MDA-MB-231, 72 h, RT-PCR; AB36_siRNA MR 50, metformin 200 μM; mean of n = 3
Notch1 gene = assay: Gene silencing by real-time PCR; type: cell-based, human; settings: 72 h, MDA-MB-231, MR50 (1.25 μM lipopeptide, 25 nM Notch1 siRNA), RT-PCR, mean ± SEM of three
Erk2 gene = assay: Gene silencing by real-time PCR; type: cell-based, human; settings: 72 h, MDA-MB-231, MR50, RT-PCR, mean ± SEM of three
Erk1 gene = assay: Gene silencing by real-time PCR; type: cell-based, human; settings: mean ± SEM of three
MDA-MB-231 cells [2] = assay: Cellular uptake by flow cytometry; type: cell-based, human; settings: DY-547 labelled siRNA, MR 50, 1 h incubation
Procedure, shortened: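 MDA-MB-231 cells were incubated 1 h with complexes of FAM-labelled lipopeptide (1.25 μM) and DY-547-labelled siRNA (25 nM), MR 50. Complexes were pre-formed by mixing and resting 30 min at room temperature. Uptake was read by flow cytometry in the FITC and PE channels, with single-label complexes used for compensation. Samples were run in duplicate; values are mean ± SEM of two replicates.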

MDA-MB-231 cells [3] = assay: Uptake studies by ApoTome microscopy; type: cell-based, human; settings: MR 50, 6 h incubation at 37 °C
HUVEC = assay: Cellular uptake by flow cytometry; type: cell-based, human; settings: DY-547 labelled siRNA, MR 50, 1 h incubation, hard to transfect primary cells, two replicates
Notch1 protein = assay: Immunostaining of Notch1 protein; type: cell-based, human; settings: MDA-MB-231, 72 h, MR50, TRITC signal versus untreated vehicle
Procedure, shortened: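 MDA-MB-231 cells were seeded at 14000 per well on etched coverslips and left overnight. They were then transfected with unlabelled lipopeptide (1.25 μM) complexed to Notch1-silencing siRNA (25 nM), MR 50, for 72 h. Untreated cells served as vehicle. Notch1 was detected by immunofluorescence.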

trypsin = assay: Protease stability of lipopeptides; type: in vitro ADME; settings: 0.1 μg trypsin, protocol of ref. 14
[4] = 48 h, MDA-MB-231, MR50 (1.25 μM lipopeptide, 25 nM Erk1/2 siRNA), RT-PCR

Q: Which results are given for `CN(C)C(=N)N=C(N)N` [metformin]?
A: relative expression of the CD44 gene (CD44 gene): did not show any changes; IC50 (MDA-MB-231 cells [1]): 374 µM; relative expression of the MMP-2 gene (MMP-2 gene): did not show any changes; relative expression of the CD24 gene (CD24 gene): did not show any changes

Q: With “FAM-^γAbu-Arg- Lys-N^ε(stearyl)-Arg-Sar-Arg-Gpn-Arg- Lys-N^ε(stearyl)-Arg-Sar-Arg-NH2 [AB32]” as the compound, how does the “Knockdown percentage, Notch1” value (Notch1 gene) read?
A: The value was 73.1 ± 2.8%.

Q: What about the “Knockdown percentage, Erk2” value (Erk2 gene) of the same compound?
A: Its value is 60.3 ± 3.2%.

Q: What about the “Knockdown percentage, Erk1” value (Erk1 gene; [4]) of the same compound?
A: The value was 51.6 ± 7.4%.

Q: What about the “Knockdown percentage, Erk1” value (Erk1 gene; 72 h, MDA-MB-231, MR50, RT-PCR) of the same compound?
A: The value was 70.6 ± 2.3%.

Q: Which results are given for “FAM-γAbu-Arg- C^α-Octylgly -Arg-Sar-Arg-Gly-Arg- Lys-N^ε(D-alpha-Tocopherol succinyl)-Arg-Sar-Arg-NH2 [AB18]”?
A: Knockdown percentage, Notch1 (Notch1 gene): 90.8 ± 3.06%; Knockdown percentage, Erk2 (Erk2 gene): 85.9 ± 16.7%; siRNA internalization (ranking among designed lipopeptides) (MDA-MB-231 cells [2]): highest siRNA internalization; also recorded: highest level of siRNA; siRNA internalization relative to HiPerFect_siRNA (MDA-MB-231 cells [2]; two replicates): 1.79 times; cytosolic distribution of siRNA compared with HiPerFect (MDA-MB-231 cells [3]): higher levels of cytosolic distribution of siRNA; Knockdown percentage, Erk1 (Erk1 gene; [4]): 62.6 ± 12.5%; Knockdown percentage, Erk1 (Erk1 gene; 72 h, MDA-MB-231, MR50, RT-PCR): 89.1 ± 6.3%

Q: For “FAM-γAbu-Arg- Lys-N^ε(1-Pyrenebutyryl)-Arg-Sar-Arg-Gly-Arg- Lys-N^ε(1-Pyrenebutyryl)-Arg-Sar-Arg-NH2 [AB17]”, which “Knockdown percentage, Notch1” value (Notch1 gene) is on record?
A: Its value is 82.5 ± 5.6%.

Q: And the “Knockdown percentage, Erk2” value (Erk2 gene)?
A: Its value is 75.8 ± 5.1%.

Q: What about the “Knockdown percentage, Erk1” value (Erk1 gene; [4]) of the same compound?
A: The value was 67.9 ± 7.6%.

Q: What about the “Knockdown percentage, Erk1” value (Erk1 gene; 72 h, MDA-MB-231, MR50, RT-PCR) of the same compound?
A: The value was 85.9 ± 8.8%.

Q: How did the “Knockdown percentage, Notch1” value (Notch1 gene) turn out when “FAM-γAbu-Arg-C^α-Octylgly-Arg-Sar-Arg-Gly-Arg-Lys-N^ε(1-Adamantyl)-Arg-Sar-Arg-NH2 [AB29]” was run?
A: The value was 50.5 ± 7.7%.

Q: What about the “Knockdown percentage, Erk2” value (Erk2 gene) of the same compound?
A: Its value is 59.8 ± 7.2%.

Q: What about the “siRNA internalization (ranking among designed lipopeptides)” value (MDA-MB-231 cells [2]) of the same compound?
A: The value was “much lower efficiency; also recorded: lowest amount of siRNA”.

Q: And the “Knockdown percentage, Erk1” value (Erk1 gene; [4])?
A: Its value is 52.6 ± 10.2%.

Q: And the “Knockdown percentage, Erk1” value (Erk1 gene; 72 h, MDA-MB-231, MR50, RT-PCR)?
A: Its value is 58.8 ± 10.9%.

Q: Which “cellular internalization of siRNA relative to HiPerFect” value (HUVEC) does the source give for “PEG9-Arg- C^α-Octylgly -Arg-Sar-Arg-Gly-Arg-Lys- N^ε(D-alpha-Tocopherol succinyl)-Arg-Sar-Arg-NH2 [AB36]” here?
A: Its value is 1.53 times.

Q: And the “Notch1 protein expression by immunofluorescence” value (Notch1 protein)?
A: Its value is “significantly lowered”.

Q: What about the “time at which degradation by trypsin starts” value (trypsin) of the same compound?
A: The value was 1 to 3 h.

Q: And the “time at which lipopeptide is completely degraded by trypsin” value (trypsin)?
A: The value was 6 h.

Q: Which results are given for “c[-Arg-^DHis-Arg-^DHis-Arg-Lys{Lys(linoleyl)2}-Arg-^DHis-Arg-^DHis-Arg-Glu-]-Lys(FAM)-NH2 (head to tail) [Peptide 6, reference compound]”?
A: Knockdown percentage, Notch1 (Notch1 gene): 80.9 ± 1.6%; Knockdown percentage, Erk2 (Erk2 gene): 71.6 ± 9.4%; Knockdown percentage, Erk1 (Erk1 gene; [4]): 31.2 ± 2.2%; Knockdown percentage, Erk1 (Erk1 gene; 72 h, MDA-MB-231, MR50, RT-PCR): 78.1 ± 2.0%
